# A selection: hits, their analogues and other compounds. The true share with any hit is near 3.6%.
# SENP1 FRET inh = human SENP1 catalytic domain inhibitors, primary screen, biochemical, FRET, uHTS | hit rate 0.21% among 360,000 | AID 624204, 2012 | inhibition, % at 10 µM | Sentrin-specific protease 1 (Homo sapiens), Q9P0U3 | recombinant SENP1 catalytic domain, CyPet-SUMO1-YPet FRET cleavage;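 active = inhibition at least 30% at 10 µM, raw YFP signal under a set limit, fluorescence ratio 0.5 to 1.5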;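 note: 0% = enzyme with DMSO and 100% = no enzyme wells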
# Target sequence (Q9P0U3 419-644 limits assumed): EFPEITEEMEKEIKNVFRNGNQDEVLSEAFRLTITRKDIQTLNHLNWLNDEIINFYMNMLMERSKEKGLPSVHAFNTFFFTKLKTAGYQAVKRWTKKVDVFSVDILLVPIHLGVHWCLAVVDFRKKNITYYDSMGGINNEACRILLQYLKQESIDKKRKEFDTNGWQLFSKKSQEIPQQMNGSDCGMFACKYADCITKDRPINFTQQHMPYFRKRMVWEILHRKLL
#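 Assay system: hSENP1 catalytic domain, recombinant. Amount: SENP1 enzyme, 20 pM final. Schedule: 50 min reaction, RT, dark. Technique: FRET, CFP and YFP emission. Control set: no-enzyme wells low, DMSO-plus-enzyme wells high control.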
# NR3A LBD binder = binders of NR3A ligand-binding domain, primary screen, biophysical, differential scanning fluorimetry, uHTS | Glutamate receptor ionotropic, NMDA 3A (GRIN3A) ligand-binding domain | Tm shift relative to glycine control, % at 25 µM | NR3A LBD differential scanning fluorimetry, Tm shift; 0% = protein alone, 100% = glycine-bound protein | hit rate 2.5% among 340,000;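 active = melting temperature shift of at least 10% of the positive control shift, at one fixed dose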
# ATG4B inhibitor = ATG4B protease inhibitors, primary screen, biochemical, fluorescence, uHTS; Cysteine protease ATG4B (Homo sapiens), Q9Y4P1; ATG4B cleavage of LC3-PLA2, NBD-HPC fluorescence, 1 h; inhibition, % at 8.33 µM; hit rate 0.51% among 340,000; in the data active = inhibition above about 40%
# Target sequence (Q9Y4P1 whole entry, looked up): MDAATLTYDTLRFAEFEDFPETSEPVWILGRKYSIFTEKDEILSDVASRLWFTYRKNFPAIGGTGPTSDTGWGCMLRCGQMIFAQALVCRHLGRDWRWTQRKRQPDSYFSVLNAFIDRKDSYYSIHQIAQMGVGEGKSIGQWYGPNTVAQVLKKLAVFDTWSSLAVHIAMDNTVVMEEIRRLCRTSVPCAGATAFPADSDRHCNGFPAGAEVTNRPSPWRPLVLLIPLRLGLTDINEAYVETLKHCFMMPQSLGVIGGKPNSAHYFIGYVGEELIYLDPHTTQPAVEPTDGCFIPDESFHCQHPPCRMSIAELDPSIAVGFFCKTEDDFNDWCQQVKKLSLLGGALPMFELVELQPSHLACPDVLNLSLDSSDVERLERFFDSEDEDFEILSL
# NadD block = inhibitors of S. aureus NadD, primary screen, biochemical, colorimetric, uHTS. Nicotinate-nucleotide adenylyltransferase NadD (Staphylococcus aureus N315). purified NadD enzyme, colorimetric absorbance read-out. inhibition, % at 20 µM. hit rate 0.78% among 360,000; in the data active = inhibition above about 26%
# UCH37 DUB inh = inhibitors of human UCH37 deubiquitinase, primary screen, biochemical, Ub-AMC cleavage, fluorescence. Ubiquitin carboxyl-terminal hydrolase isozyme L5 (Homo sapiens), Q9Y5K5. purified proteasome/UCH37. inhibition, % (concentration not given with the values). hit rate 0.33% among 330,000. AID 588478, 2011;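 active = mean inhibition over replicate wells above about 20%, limit read from the data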;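 note: 0% = compound-free wells with enzyme and 100% = wells lacking proteasome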
#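 Material: human UCH37 enzyme supplied as purified proteasome complex / Amount: 0.15 nM proteasome as dispensed / Buffer or medium: pH 7.4 Tris-HCl (50 mM) with ovalbumin, ATP-MgCl2, DTT / Times: preincubation 30 min, reaction 25 min, room temperature / Technique: AMC fluorescence from Ub-AMC cleavage, excitation 355 nm, emission 460 nm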
# The depositor's hits bear a star; . = no result shown.
SMILES,SENP1 FRET inh,NR3A LBD binder,ATG4B inhibitor,NadD block,UCH37 DUB inh
CS(=O)(=O)c1ccc2sc(NC(=O)c3cc4ccccc4o3)nc2c1,1,11*,1,3,-7
O=C(COC(=O)c1cc(S(=O)(=O)N2CCCC2)ccc1O)Nc1ccc(SC(F)F)cc1,-1,13*,-5,0,-2
CC(=NNS(C)(=O)=O)c1ccc2ccccc2c1,.,.,.,.,2
CC(C)(C)C1CCC2(CC1)C(C#N)=C(SCC(=O)Nc1ccccc1)NC(=O)C2C#N (stereo not drawn),-1,21*,21,5,5
Oc1cc(O)cc(-c2cc3ccc(O)cc3o2)c1,-1,16*,-6,3,-41
CCOC(=O)c1ccc(N2CCN(c3ccccc3F)CC2)c(NC(=O)Nc2cccc(OC)c2)c1,4,11*,2,15,2
Cc1cc(/C=N/NC(=O)Cn2c3ccccc3c(=O)c3ccccc32)c(C)n1-c1ccc(Cl)cc1,-55,-1,19,49*,.
CCc1ccc(C=NNC(=O)c2nnn(-c3nonc3N)c2CN2CCc3ccccc32)cc1,.,.,.,.,2
COc1ccc(C(=O)NN=C(C)CC(=O)Nc2cccc(C(F)(F)F)c2)cc1,.,.,.,.,2
N#CC1=C(N)Oc2cc(N)ccc2C1c1cccnc1 (stereo not drawn),-29,1,-6,0,1
Cc1csc(NC(=O)/C=C/c2ccc3c(c2)OCO3)n1,0,-4,-6,-4,-12
CCOC(=O)c1ccc(Oc2cn[nH]c2-c2ccc(O)cc2O)cc1,2,29*,-5,0,5
O=C(Nc1cccc(NC(=O)c2c(F)cccc2F)n1)c1c(F)cccc1F,7,-11,4,-1,0
Cc1ccc(S(=O)(=O)N(C)CC(=O)OCC(=O)NC(=O)NC(C)C)cc1,1,0,-10,-3,-1
Cc1cc(NS(=O)(=O)c2ccc(NC(=O)Nc3cccc(Cl)c3)cc2)no1,0,21*,-7,-4,5
CCOc1ccc(NC(=O)NN2C(C)CCCC2C)cc1 (stereo not drawn),1,-1,-14,0,0
CC(=NO)C1CC(CC(=O)O)C1(C)C (stereo not drawn),.,.,.,.,2
O=C(CSCc1ccccc1Br)NN=Cc1ccccc1C(=O)O,.,.,.,.,0
CC(=O)Nc1ccc(CCNC(=O)c2ccc3ccccc3c2O)cc1,0,24*,-1,-5,.
CCOc1ccc(-c2c(C(=O)NN=C(C)c3ccco3)nnn2-c2nonc2N)cc1,.,.,.,.,-28
O=C(Oc1ccc(C=NNC(=O)c2ccccn2)cc1)c1cccc(Br)c1,.,.,.,.,-20
Cc1ccc2nc3c(c(N)c2c1)CCN3c1ccccc1,13,1,-19,-3,-439
COc1ccc(/C=N/NC(=O)c2nnn(-c3nonc3N)c2-c2cccs2)cc1OC,1,9,-9,10,.
O=C(CN1CCN(S(=O)(=O)c2ccc(Cl)cc2)CC1)Nc1ccc(N2CCOCC2)cc1,2,10*,-7,-2,6
CCOc1ccc(S(=O)(=O)N2CCC(C(=O)N3CCCCCC3)CC2)cc1Cl,2,13*,36,-5,2
SMILES,SENP1 FRET inh,NR3A LBD binder,ATG4B inhibitor,NadD block,UCH37 DUB inh
O=C(Nc1nc2ccc(F)cc2s1)c1cccc(S(=O)(=O)N2CCc3ccccc32)c1,-2,14*,13,22,-13
COc1ccc(NS(=O)(=O)c2cc([N+](=O)[O-])ccc2N/N=C/c2c(C)[nH]c3ccccc23)cc1,13,28*,2,11,11
C/C(C=Nn1c(-c2ccco2)n[nH]c1=S)=C/c1ccccc1,.,.,.,.,7
COc1cc([C@H]2OC[C@H]3[C@@H]2CO[C@@H]3c2ccc(O[C@H]3O[C@H](CO)[C@@H](O)[C@H](O)[C@H]3O)c(OC)c2)ccc1O[C@@H]1O[C@H](CO)[C@@H](O)[C@H](O)[C@H]1O,1,16*,-6,5,1
CN1CCN(C(c2ccc(Br)cc2)c2cc(Cl)c3cccnc3c2O)CC1 (stereo not drawn),3,34*,12,25,.
CC(C)c1ccc(OCC(=O)NCc2ccccc2)cc1,-4,-2,1,-10,1
COc1ccc(C(=O)N2CCCC(Nc3ccc(F)cc3)C2)cc1F (stereo not drawn),1,2,9,1,0
CCOC(=O)c1ccc(N2C(=O)c3n[nH]c(C)c3C2c2ccco2)cc1 (stereo not drawn),1,-1,-1,1,4
CC(=O)Nc1ccc(S(=O)(=O)N(C)CC(=O)OCC(=O)NNC(=O)c2ccccc2F)cc1,2,18*,6,7,0
CC(Cn1nnc([N+](=O)[O-])n1)=NNC(=O)c1ccncc1,.,.,.,.,3
O=C(Nc1ccc(Cl)cc1F)c1cc(S(=O)(=O)N2CCCCC2)ccc1F,1,13*,-6,1,-1
CCOC(=O)c1cc2nc(Nc3ccc(OC)cc3)sc2s1,-50,15*,-4,-9,-13
C(=N\Nc1nc2ccccc2[nH]1)/c1ccc2c(c1)OCO2,0,-31,-4,-3,.
CC(=NNC(=O)CSc1nc2ccccc2s1)c1ccncc1,.,.,.,.,6
CSc1nc2ccc3nc(NC(=O)c4cccs4)sc3c2s1,-8,28*,-3,-5,-114
Cc1ccc(Cn2nnc(C(=O)Nc3cc(C)ccc3C)c2N)cc1,-2,-16,-8,-6,-1
Cc1ccc([N+](=O)[O-])c(C(=O)NN=Cc2cccnc2)c1,.,.,.,.,4
O=C(CC1SC(=Nc2ccccc2)N(CCCO)C1=O)Nc1ccc(Cl)cc1 (stereo not drawn),-5,-7,-13,-7,2
N#CCSc1nnc(COc2ccc3ccccc3c2)o1,4,15*,-15,-6,1
O=C(CN1c2ccccc2Sc2ccccc21)NNC(=O)Nc1ccc(Cl)c(Cl)c1,2,16*,-3,24,5
CNC(=O)C(=O)NCC1OCCN1S(=O)(=O)c1ccc(C)cc1 (stereo not drawn),0,11*,-1,-3,4
CSCCC(NS(=O)(=O)c1ccccc1F)C(=O)OCc1ccccc1Cl (stereo not drawn),-1,20*,10,-9,-3
Cc1cc(NN=Cc2ccc(F)cc2)nc(-n2nc(C)cc2C)n1,.,.,.,.,2
Cc1ccc(NC(=S)NNC(=S)Nc2ccc(C)cc2)cc1,-1,30*,-3,3,3

# Source: PubChem BioAssay
